Test results taken from ChEMBL document CHEMBL4715825, “Synthesis and biological evaluations of marine oxohexadecenoic acids: PPARα/γ dual agonism and anti-diabetic target gene effects” (Eur J Med Chem, 2018).
Activity calls are given as the source filed them. The calls are words filed in the database; no cut-off is given here.

Key:
[1] = Cytotoxicity against African green monkey COS-1 cells assessed as cell viability at EC50 concentration for PPAR activation assay by LDH assay; format: cell-based; settings: chlorocebus aethiops, read-out: Activity
Procedure, shortened: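 Assayed in the same COS-1 cultures as the Gal4-LBD PPAR reporter assays. Lactate dehydrogenase released into the medium was measured with a commercial kit per the maker's protocol. Absorbance was read at 492/750 nm.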

[2] = biological target: T1, Peroxisome proliferator-activated receptor alpha (Homo sapiens) (UniProt Q07869); test: Agonist activity at recombinant human PPARalpha LBD (168 to 468 residues) expressed in African green monkey COS-1 cells at 25 to 50 uM incubated for 18 hrs by luciferase reporter gene assay; format: cell-based; settings: filed as agonist, dose 25-50 µM
T1 sequence (whole entry): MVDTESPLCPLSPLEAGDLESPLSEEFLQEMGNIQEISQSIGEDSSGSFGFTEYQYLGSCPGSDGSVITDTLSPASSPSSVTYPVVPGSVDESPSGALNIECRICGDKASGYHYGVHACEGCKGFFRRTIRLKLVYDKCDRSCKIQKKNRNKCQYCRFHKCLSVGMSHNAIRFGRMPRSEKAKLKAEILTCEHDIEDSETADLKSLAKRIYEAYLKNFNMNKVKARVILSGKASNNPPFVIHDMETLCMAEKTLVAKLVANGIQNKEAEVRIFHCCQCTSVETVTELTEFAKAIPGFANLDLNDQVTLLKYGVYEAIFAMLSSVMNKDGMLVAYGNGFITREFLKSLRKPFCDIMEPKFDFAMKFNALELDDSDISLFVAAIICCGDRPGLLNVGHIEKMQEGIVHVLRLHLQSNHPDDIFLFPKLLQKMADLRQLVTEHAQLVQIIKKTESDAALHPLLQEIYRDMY
Procedure, shortened: (§1)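 Transient Gal4 one-hybrid assay in COS-1 cells (7×10^4 per well), transfected 24 h after seeding. Plasmids were Gal4-DBD fused to the human nuclear receptor LBD, a 5×UAS-SV40 luciferase reporter and pRL-CMV Renilla control. Ligand in DMSO (final 0.1%) was added 5 h post-transfection. Dual-luciferase activity was read after 18 h, expressed as RLU, from three biological replicates in quadruplicate.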

[3] = biological target: T2, Oxysterols receptor LXR-beta (Homo sapiens) (UniProt P55055); test: Agonist activity at recombinant human LXRbeta LBD (155 to 461 residues) expressed in African green monkey COS-1 cells at 25 to 50 uM incubated for 18 hrs by luciferase reporter gene assay; format: cell-based; settings: dose 25-50 µM; procedure, shortened: as §1
T2 sequence (whole entry): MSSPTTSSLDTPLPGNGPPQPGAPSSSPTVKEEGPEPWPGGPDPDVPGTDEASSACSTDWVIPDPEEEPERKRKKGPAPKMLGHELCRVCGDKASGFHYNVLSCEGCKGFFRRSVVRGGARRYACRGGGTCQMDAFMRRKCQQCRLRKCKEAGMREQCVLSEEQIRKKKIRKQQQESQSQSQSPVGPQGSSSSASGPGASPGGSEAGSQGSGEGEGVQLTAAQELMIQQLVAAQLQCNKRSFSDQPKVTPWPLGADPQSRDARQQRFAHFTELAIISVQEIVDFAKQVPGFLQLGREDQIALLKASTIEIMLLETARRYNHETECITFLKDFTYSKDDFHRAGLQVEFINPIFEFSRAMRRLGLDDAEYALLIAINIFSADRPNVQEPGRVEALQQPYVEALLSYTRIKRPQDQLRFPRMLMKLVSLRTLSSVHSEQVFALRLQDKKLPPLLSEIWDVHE

[4] = biological target: T1, Peroxisome proliferator-activated receptor alpha (Homo sapiens); test: Agonist activity at human PPARalpha in human HuH-7 cells assessed as increase in CPT1A gene expression at 50 uM incubated for 24 hrs by SYBR-green based qPCR analysis; format: cell-based; settings: filed as agonist
Procedure, shortened: (§2)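 Cells were seeded at 2×10^5 per well and treated 24 h later with compound in DMSO (final 0.1%). The next day, cells were washed and scraped into RLT buffer. RNA was isolated, and target gene mRNA was quantified by SYBR-green qPCR with specific primers.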

[5] = biological target: T1, Peroxisome proliferator-activated receptor alpha (Homo sapiens); test: Agonist activity at human PPARalpha in human HuH-7 cells assessed as increase in ACOX1 gene expression at 50 uM incubated for 24 hrs by SYBR-green based qPCR analysis; format: cell-based; procedure, shortened: as §2
SGBS [6] = test: Induction of adipogenesis in 8 day differentiated human SGBS cells assessed as increase in adipocyte-like multilocular morphology cells at 25 uM measured upto 12 days by oil-O-red staining based inverted microscopic analysis; format: functional, cell-based; settings: time day <=12
Procedure, shortened: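 SGBS cells were differentiated in Quickdiff for 4 days, supplemented with 25 µM oxo-fatty acid or 2 µM rosiglitazone, then in 3FC to day 8. Controls were DMSO (0.025%) or BSA (4.2 µM). Cells were fixed in 4% paraformaldehyde for 15 min and stained 15 min with Oil Red O for neutral lipids. They were imaged by inverted microscope at 10× and 40×. Three biological replicates were run in duplicate.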

SGBS [7] = test: Induction of adipogenesis in 8 day differentiated human SGBS cells assessed as upregulation of PPAR signalling genes at 25 uM incubated for 8 days by Illumina sequencing method; format: functional, cell-based
Procedure, shortened: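 SGBS cells were differentiated for 8 days: Quickdiff for days 0-4 with 2 µM rosiglitazone or 25 µM oxo-fatty acid:BSA, then 3FC. Total RNA was extracted (RIN 9.80-10.00) and strand-specific TruSeq libraries were sequenced on NextSeq 500 (2×75 bp paired-end). Reads were aligned to hg19 and quantified as RPKM. Data were expressed as log2 fold over day-0 cells (n = 2-4) and grouped into KEGG gene sets.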

[8] = biological target: T3, Peroxisome proliferator-activated receptor gamma (Homo sapiens) (UniProt P37231); test: Agonist activity at human PPARgamma in 8 day differentiated human SGBS cells assessed as increase in ADIPOQ gene expression at 25 uM incubated for 24 hrs by SYBR-green based qPCR analysis; format: cell-based; settings: filed as agonist
T3 sequence (whole entry): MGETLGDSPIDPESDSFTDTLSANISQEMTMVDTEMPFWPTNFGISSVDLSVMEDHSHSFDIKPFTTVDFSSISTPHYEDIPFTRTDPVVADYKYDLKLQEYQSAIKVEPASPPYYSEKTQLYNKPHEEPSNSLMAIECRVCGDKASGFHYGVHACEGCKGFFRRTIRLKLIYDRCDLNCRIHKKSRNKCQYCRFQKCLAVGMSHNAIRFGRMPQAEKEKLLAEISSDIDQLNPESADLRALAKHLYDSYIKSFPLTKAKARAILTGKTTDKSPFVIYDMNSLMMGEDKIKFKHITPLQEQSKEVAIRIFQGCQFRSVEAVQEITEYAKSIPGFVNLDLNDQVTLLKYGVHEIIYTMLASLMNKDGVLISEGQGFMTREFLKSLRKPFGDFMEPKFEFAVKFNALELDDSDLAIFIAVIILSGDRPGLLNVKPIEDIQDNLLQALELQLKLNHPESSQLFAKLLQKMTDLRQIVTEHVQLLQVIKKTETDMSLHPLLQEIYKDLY
Procedure, shortened: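 SGBS preadipocytes were seeded at passage P6-P8 and grown to confluence. They were differentiated for 4 days in Quickdiff (3FC plus dexamethasone, IBMX and rosiglitazone), then kept in 3FC with medium renewed every fourth day. On day 8, cells were stimulated for 24 h in 3FC with compound:BSA or rosiglitazone. SYBR-green qPCR used gene-specific primers. Data are mean ± SEM of three biological replicates in duplicate.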

Activity [2]	Activity [3]	Activity [4]	Activity [5]	Activity [8]	Structure (SMILES)	viability [1] [%]	Activity (SGBS [6])	Activity (SGBS [7])
Active	inactive	Active	inactive	Active	CCCCC/C=C/C(=O)CCCCCCCC(=O)O	> 95	Active	Active
Active	inactive	Active	inactive	Active	CCCCCCCC(=O)/C=C/CCCCCC(=O)O	> 95	Active	Active
